Assay results: ChEMBL document CHEMBL1140720, “Novel prodrugs of tegafur that display improved anticancer activity and antiangiogenic properties” (J Med Chem, 2008)
Calls of active or inactive are those of the source. The rule behind the calls is not given here.

Legend:
HT-29 [1] = assay: Anticancer activity against human HT29 cells after 72 hrs in the presence of semicarbazide by Hoechst test; type: functional, cell-based; settings: HT-29, 72 h
Outline: (§1)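 Same 72 h Hoechst viability titration, run with or without co-addition of 500 µM semicarbazide as formaldehyde scavenger. IC50 and IC90 derived from dose-response curves.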

U-251 = assay: Anticancer activity against human U251 cells after 72 hrs by Hoechst test; type: functional, cell-based
Outline: (§2)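 Cells seeded at 0.5–1 × 10^4/well for 24 h, then exposed in triplicate to a concentration titration for 72 h. Drug stock 0.5 M in DMSO, final DMSO ≤0.1%. Cells rinsed with PBS, fixed in 70% ethanol, and stained for DNA (Hoechst). IC50/IC90 taken from best-fit curves (linear or exponential) of % survival vs concentration, ≥3 independent experiments.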

LS-1034 [2] = assay: Anticancer activity against human LS1034 cells after 72 hrs by Hoechst test; type: functional, cell-based; settings: LS-1034, 72 h; outline: as §2
HT-29 [3] = assay: Anticancer activity against human HT29 cells after 72 hrs by Hoechst test; type: functional, cell-based; settings: HT-29, 72 h; outline: as §2
[4] = Anticancer activity against human SK-ES cells after 72 hrs by Hoechst test; type: functional, cell-based; outline: as §2
BXPC-3 [5] = assay: Anticancer activity against human BXPC3 cells after 72 hrs in the presence of semicarbazide by Hoechst test; type: functional, cell-based; settings: BXPC-3, 72 h; outline: as §1
LS-1034 [6] = assay: Anticancer activity against human LS1034 cells after 72 hrs in the presence of semicarbazide by Hoechst test; type: functional, cell-based; settings: LS-1034, 72 h; outline: as §1
CT26 [7] = assay: Anticancer activity against mouse CT26 cells after 72 hrs in the presence of semicarbazide by Hoechst test; type: functional, cell-based; settings: CT26, 72 h; outline: as §1
HUVEC [8] = assay: Effect on cell viability of HUVEC cells after 48 hrs; type: functional, cell-based; settings: Homo sapiens
Outline: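 HUVEC grown at 37 °C, 5% CO2. Seeded in 96-well plates, then exposed to a concentration titration for 48 h. Viability read by Hoechst DNA fluorescence after ethanol fixation. IC50/IC90 from best-fit curves of ≥3 independent experiments.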

CT26 [9] = assay: Anticancer activity against mouse CT26 cells after 72 hrs by Hoechst test; type: functional, cell-based; settings: CT26, 72 h; outline: as §2
[10] = Anticancer activity against human MES-SA cells after 72 hrs by Hoechst test; type: functional, cell-based; outline: as §2
[11] = Anticancer activity against human astrocytes cells after 72 hrs by Hoechst test; type: ADME, cell-based, Astrocyte; settings: for IC50: Homo sapiens, Astrocyte, 72 h; for IC90 at 72 h: human, human astrocytes; outline: as §2
[12] = Anticancer activity against human MES-SA DXS cells after 72 hrs by Hoechst test; type: functional, cell-based; outline: as §2
[13] = Anticancer activity against mouse Pan02 cells after 72 hrs by Hoechst test; type: functional, cell-based; settings: Pan02, 72 h; outline: as §2
BXPC-3 [14] = assay: Anticancer activity against human BXPC3 cells after 72 hrs by Hoechst test; type: functional, cell-based; settings: BXPC-3, 72 h; outline: as §2
HUVEC [15] = assay: Antiangiogenic activity against HUVEC cells assessed as tube formation at 80 uM after 3 hrs; type: functional, cell-based; settings: Homo sapiens
Outline: (§3)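 HUVEC (5 × 10^4 cells/well) seeded on a matrigel layer in supplemented EGM-2 medium. Test agent added at 80 µM, triplicate wells, incubated 3 to 24 h. Tube formation was visualized by light microscopy and photographed at ×40.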

HUVEC [16] = assay: Antiangiogenic activity against HUVEC cells assessed as tube formation at 80 uM after 8 hrs; type: functional, cell-based; settings: Homo sapiens; outline: as §3
Mus musculus = assay: Inhibition of HDAC in po dosed mouse 4T1 tumor implanted in BALB/c mouse assessed as histone acetylation level after 4 hrs; type: functional
Outline: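 Balb/c mice carrying sc 4T1 tumors (5 × 10^4 cells implanted), dosed orally at 100 mg/kg once tumors reached 1.0 cm³. Tumors excised 4 h later and histones extracted; 5 µg protein run on 15% SDS gels. Western blot for acetyl-H4 (Lys-12), normalized to pan-H3; fold change versus untreated.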

HT-29 [17] = assay: Anticancer activity against human HT29 cells after 72 hrs in the presence of succinate by Hoechst test; type: functional, cell-based; settings: HT-29, 72 h
Outline: (§4)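 Same 72 h Hoechst viability titration, with or without co-addition of succinic acid at 2.5 mM. IC50 and IC90 derived from dose-response curves.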

LS-1034 [18] = assay: Anticancer activity against human LS1034 cells after 72 hrs in the presence of HMTA by Hoechst test; type: functional, cell-based; settings: LS-1034, 72 h
Outline: (§5)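 Same 72 h Hoechst viability titration, with or without co-addition of hexamethylenetetramine (HMTA) at 250 µM. IC50 and IC90 derived from dose-response curves.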

HT-29 [19] = assay: Antitumor activity against human HT29 xenografted CD1 mouse at 50 mg/kg, po; type: functional, organism-based; design: dose 50 mg/kg
Outline: (§6)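 Male nude CD1 mice implanted sc in the flank with HT-29 cells. Once tumors were palpable, oral dosing at 50 mg/kg (water vehicle), with vehicle-only controls; 14 controls, 12 per treated group. Tumors measured by caliper twice weekly, volume = (L × W²)/2. At the end, blood drawn for serum CEA.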

BXPC-3 [20] = assay: Anticancer activity against human BXPC3 cells after 72 hrs in the presence of succinate by Hoechst test; type: functional, cell-based; settings: BXPC-3, 72 h; outline: as §4
LS-1034 [21] = assay: Anticancer activity against human LS1034 cells after 72 hrs in the presence of succinate by Hoechst test; type: functional, cell-based; settings: LS-1034, 72 h; outline: as §4
BXPC-3 [22] = assay: Anticancer activity against human BXPC3 cells after 72 hrs in the presence of HMTA by Hoechst test; type: functional, cell-based; settings: BXPC-3, 72 h; outline: as §5
CT26 [23] = assay: Anticancer activity against mouse CT26 cells after 72 hrs in the presence of succinate by Hoechst test; type: functional, cell-based; settings: CT26, 72 h; outline: as §4
CT26 [24] = assay: Anticancer activity against mouse CT26 cells after 72 hrs in the presence of HMTA by Hoechst test; type: functional, cell-based; settings: CT26, 72 h; outline: as §5
HT-29 [25] = assay: Anticancer activity against human HT29 cells after 72 hrs in the presence of HMTA by Hoechst test; type: functional, cell-based; settings: HT-29, 72 h; outline: as §5
HT-29 [26] = assay: Antitumor activity against human HT29 xenografted CD1 mouse assessed as decrease in CEA level; type: functional; outline: as §6
HUVEC [27] = assay: Antiangiogenic activity against HUVEC cells assessed as tube formation at 80 uM after 24 hrs; type: functional, cell-based; settings: Homo sapiens; outline: as §3

Question: With `O=c1c(F)cn(C2CCCO2)c(=O)n1CO` (centres undefined) as the compound, how does the IC50 (HT-29 [1]) read?
Answer: 164 µM

Question: And the IC90 (HT-29 [1])?
Answer: 303 µM

Question: And the IC50 (U-251; Homo sapiens, U-251, 72 h)?
Answer: 103 µM

Question: What about the IC90 (U-251; Homo sapiens, U-251, 72 h) of the same compound?
Answer: 223 µM

Question: What about the IC50 (LS-1034 [2]) of the same compound?
Answer: 84 µM

Question: And the IC50 (HT-29 [3])?
Answer: 67 µM

Question: And the IC50 [4]?
Answer: 45 µM

Question: What about the IC90 [4] of the same compound?
Answer: 80 µM

Question: And the IC50 (BXPC-3 [5])?
Answer: 160 µM

Question: What about the IC90 (BXPC-3 [5]) of the same compound?
Answer: 460 µM

Question: What about the IC50 (LS-1034 [6]) of the same compound?
Answer: 132 µM

Question: And the IC90 (LS-1034 [6])?
Answer: 296 µM

Question: And the IC50 (CT26 [7])?
Answer: 132 µM

Question: What about the IC90 (CT26 [7]) of the same compound?
Answer: 252 µM

Question: And the IC50 (HUVEC [8])?
Answer: 70 µM

Question: And the IC90 (HUVEC [8])?
Answer: 120 µM

Question: What about the IC50 (CT26 [9]) of the same compound?
Answer: 99 µM

Question: What about the IC90 (CT26 [9]) of the same compound?
Answer: 170 µM

Question: What about the IC50 [10] of the same compound?
Answer: 79 µM

Question: What about the IC50 [11] of the same compound?
Answer: 187 µM

Question: And the IC90 at 72 h [11]?
Answer: 476 µM

Question: And the IC50 [12]?
Answer: 63 µM

Question: What about the IC50 [13] of the same compound?
Answer: 96 µM

Question: What about the IC90 [13] of the same compound?
Answer: 219 µM

Question: What about the IC50 (BXPC-3 [14]) of the same compound?
Answer: 74 µM

Question: Which IC50 (U-251; Homo sapiens, U-251, 72 h) does the source give for `CCOP(=O)(OCC)OCn1c(=O)c(F)cn(C2CCCO2)c1=O` (centres undefined) here?
Answer: 73 µM

Question: What about the IC90 (U-251; Homo sapiens, U-251, 72 h) of the same compound?
Answer: 287 µM

Question: And the IC50 (HT-29 [3])?
Answer: 19 µM

Question: And the IC90 (HT-29 [3])?
Answer: 80 µM

Question: What about the IC50 [11] of the same compound?
Answer: 832 µM

Question: What about the IC90 at 72 h [11] of the same compound?
Answer: 2790 µM

Question: Which results are given for `O=c1[nH]c(=O)n(C2CCCO2)cc1F` (centres undefined) [TEGAFUR]?
Answer: IC50 (U-251; Homo sapiens, U-251, 72 h): 384 µM; IC90 (U-251; Homo sapiens, U-251, 72 h): 1280 µM; Activity (HUVEC [15]): inactive; Activity (HUVEC [16]): inactive; Activity (Mus musculus): 2; IC50 [4]: 174 µM; IC90 [4]: 531 µM; IC50 (HT-29 [17]): 158 µM; IC90 (HT-29 [17]): 644 µM; IC50 (LS-1034 [18]): 193 µM; IC90 (LS-1034 [18]): 852 µM; Activity (HT-29 [19]): Active; IC50 (HUVEC [8]): 1000 µM; IC90 (HUVEC [8]): 3400 µM; IC50 (BXPC-3 [20]): 154 µM; IC90 (BXPC-3 [20]): 719 µM; IC50 (LS-1034 [21]): 172 µM; IC90 (LS-1034 [21]): 617 µM; IC50 (BXPC-3 [22]): 145 µM; IC90 (BXPC-3 [22]): 654 µM; IC50 (CT26 [23]): 90 µM; IC90 (CT26 [23]): 311 µM; IC50 (CT26 [24]): 107 µM; IC90 (CT26 [24]): 464 µM; IC50 [11]: 4290 µM; IC90 at 72 h [11]: 7680 µM; IC50 [13]: 179 µM; IC90 [13]: 637 µM; IC50 (HT-29 [25]): 158 µM; IC90 (HT-29 [25]): 612 µM; Activity (HT-29 [26]): Active; Activity (HUVEC [27]): inactive

Question: For `CCCC(=O)OCn1c(=O)c(F)cn(C2CCCO2)c1=O` (centres undefined), which IC50 (HT-29 [1]) is on record?
Answer: 51 µM

Question: And the IC90 (HT-29 [1])?
Answer: 138 µM

Question: What about the IC50 (U-251; Homo sapiens, U-251, 72 h) of the same compound?
Answer: 55 µM

Question: What about the IC50 (U-251; u-251) of the same compound?
Answer: 107 µM

Question: What about the IC50 (LS-1034 [2]) of the same compound?
Answer: 42 µM

Question: What about the IC90 (LS-1034 [2]) of the same compound?
Answer: 79 µM

Question: And the IC50 (HT-29 [3])?
Answer: 35 µM

Question: And the IC90 (HT-29 [3])?
Answer: 84 µM

Question: And the Activity (Mus musculus)?
Answer: 2

Question: And the IC50 [4]?
Answer: 47 µM

Question: What about the IC90 [4] of the same compound?
Answer: 81 µM

Question: What about the IC50 (BXPC-3 [5]) of the same compound?
Answer: 88 µM

Question: And the IC90 (BXPC-3 [5])?
Answer: 280 µM

Question: What about the IC50 (LS-1034 [6]) of the same compound?
Answer: 34 µM

Question: And the IC90 (LS-1034 [6])?
Answer: 94 µM

Question: And the IC50 (CT26 [7])?
Answer: 52 µM

Question: And the IC90 (CT26 [7])?
Answer: 105 µM

Question: What about the Activity (HT-29 [19]) of the same compound?
Answer: Active

Question: What about the IC50 (HUVEC [8]) of the same compound?
Answer: 100 µM

Question: What about the IC90 (HUVEC [8]) of the same compound?
Answer: 170 µM

Question: What about the IC50 (CT26 [9]) of the same compound?
Answer: 27 µM

Question: What about the IC90 (CT26 [9]) of the same compound?
Answer: 76 µM

Question: And the IC50 [10]?
Answer: 71 µM

Question: And the IC50 [11]?
Answer: 200 µM

Question: What about the IC90 at 72 h [11] of the same compound?
Answer: 323 µM

Question: What about the IC50 [12] of the same compound?
Answer: 54 µM

Question: And the IC50 [13]?
Answer: 46 µM

Question: What about the IC90 [13] of the same compound?
Answer: 149 µM

Question: What about the Activity (HT-29 [26]) of the same compound?
Answer: Active

Question: And the Activity (HUVEC [27])?
Answer: Active

Question: What about the IC50 (BXPC-3 [14]) of the same compound?
Answer: 81 µM
